Values after ≈ are worked out from the molar mass of the structure shown.
What was measured:
Mycobacterium kansasii [1] = test: Antimycobacterial activity against Mycobacterium kansasii CNCTC My 235/80 after 21 days; assay type: functional; conditions: CNCTC My 235/80, 504 h
Procedure, shortened: (§1)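 Compounds were added as DMSO solutions to Sula semisynthetic medium at 250, 125, 62, 32, 16, 8, 4, 2 and 1 µmol/L. Two M. kansasii strains were used: CNCTC My 235/80 and clinical isolate 6509/96, each with strain dilution 10^-4. Incubation was at 37 °C, and MIC was read at 7, 14 and 21 days.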

Mycobacterium kansasii [2] = test: Antimycobacterial activity against Mycobacterium kansasii isolate 6509/96 after 14 days; assay type: functional; conditions: isolate 6509/96, 336 h; procedure, shortened: as §1
Mycobacterium kansasii [3] = test: Antimycobacterial activity against Mycobacterium kansasii CNCTC My 235/80 after 14 days; assay type: functional; conditions: CNCTC My 235/80, 336 h; procedure, shortened: as §1
Mycobacterium kansasii [4] = test: Antimycobacterial activity against Mycobacterium kansasii CNCTC My 235/80 after 7 days; assay type: functional; conditions: CNCTC My 235/80, 168 h; procedure, shortened: as §1
[5] = tested on: Mycobacterium tuberculosis; test: Antimycobacterial activity against Mycobacterium tuberculosis CNCTC My 331/88 after 21 days; assay type: functional; conditions: CNCTC My 331/88, 504 h
Procedure, shortened: (§2)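 Broth dilution in Sula semisynthetic medium, compounds added as DMSO solutions at 250, 125, 62, 32, 16, 8, 4, 2 and 1. Strains came from the Czech National Collection of Type Cultures; the M. tuberculosis inoculum was diluted 10^-3. Cultures were incubated at 37 °C, and MIC was read after 7, 14 and 21 days.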

Mycobacterium avium [6] = test: Antimycobacterial activity against Mycobacterium avium CNCTC My 330/88 after 21 days; assay type: functional; conditions: CNCTC My 330/88, 504 h; procedure, shortened: as §2
Mycobacterium kansasii [7] = test: Antimycobacterial activity against Mycobacterium kansasii isolate 6509/96 after 7 days; assay type: functional; conditions: isolate 6509/96, 168 h; procedure, shortened: as §1
Mycobacterium avium [8] = test: Antimycobacterial activity against Mycobacterium avium CNCTC My 330/88 after 14 days; assay type: functional; conditions: CNCTC My 330/88, 336 h; procedure, shortened: as §2
[9] = Lipophilicity, log K by HPLC; assay type: physicochemical
Procedure, shortened: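 Capacity factors k were measured by RP-HPLC and log k was calculated from them.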

[10] = tested on: Mycobacterium tuberculosis; test: Antimycobacterial activity against Mycobacterium tuberculosis CNCTC My 331/88 after 14 days; assay type: functional; conditions: CNCTC My 331/88, 336 h; procedure, shortened: as §2
Mycobacterium kansasii [11] = test: Antimycobacterial activity against Mycobacterium kansasii isolate 6509/96 after 21 days; assay type: functional; conditions: isolate 6509/96, 504 h; procedure, shortened: as §1

Structure (SMILES)	MIC (Mycobacterium kansasii [1])	MIC (Mycobacterium kansasii [2])	MIC (Mycobacterium kansasii [3])	MIC (Mycobacterium kansasii [4])	MIC [5]	MIC (Mycobacterium avium [6])	MIC (Mycobacterium kansasii [7])	MIC (Mycobacterium avium [8])	log K [9]	MIC [10]	MIC (Mycobacterium kansasii [11])
C[C@@H](NC(=O)OCc1ccccc1)C(=O)Oc1ccc(Cl)cc1C(=O)Nc1ccc(Br)cc1	8 µM (≈ 4.25 µg/mL)	16 µM (≈ 8.51 µg/mL)	8 µM (≈ 4.25 µg/mL)	4 µM (≈ 2.13 µg/mL)	4 µM (≈ 2.13 µg/mL)	16 µM (≈ 8.51 µg/mL)	8 µM (≈ 4.25 µg/mL)	16 µM (≈ 8.51 µg/mL)	0.7527	2 µM (≈ 1.06 µg/mL)	16 µM (≈ 8.51 µg/mL)
CC(C)[C@H](NC(=O)OCc1ccccc1)C(=O)Oc1ccc(Cl)cc1C(=O)Nc1ccc(Cl)cc1	16 µM (≈ 8.25 µg/mL)	8 µM (≈ 4.12 µg/mL)	16 µM (≈ 8.25 µg/mL)	8 µM (≈ 4.12 µg/mL)	4 µM (≈ 2.06 µg/mL)	16 µM (≈ 8.25 µg/mL)	8 µM (≈ 4.12 µg/mL)	16 µM (≈ 8.25 µg/mL)	0.9417	4 µM (≈ 2.06 µg/mL)	16 µM (≈ 8.25 µg/mL)
O=C(N[C@@H](Cc1ccccc1)C(=O)Oc1ccc(Cl)cc1C(=O)Nc1ccc(Cl)cc1)OCc1ccccc1	16 µM (≈ 9.01 µg/mL)	16 µM (≈ 9.01 µg/mL)	16 µM (≈ 9.01 µg/mL)	8 µM (≈ 4.51 µg/mL)	4 µM (≈ 2.25 µg/mL)	16 µM (≈ 9.01 µg/mL)	8 µM (≈ 4.51 µg/mL)	16 µM (≈ 9.01 µg/mL)	1.0971	4 µM (≈ 2.25 µg/mL)	16 µM (≈ 9.01 µg/mL)
CC(C)[C@H](NC(=O)OCc1ccccc1)C(=O)Oc1cc(Cl)ccc1C(=O)Nc1ccc(Cl)cc1	8 µM (≈ 4.12 µg/mL)	8 µM (≈ 4.12 µg/mL)	8 µM (≈ 4.12 µg/mL)	4 µM (≈ 2.06 µg/mL)	8 µM (≈ 4.12 µg/mL)	16 µM (≈ 8.25 µg/mL)	4 µM (≈ 2.06 µg/mL)	16 µM (≈ 8.25 µg/mL)	0.8804	4 µM (≈ 2.06 µg/mL)	16 µM (≈ 8.25 µg/mL)
C[C@H](NC(=O)OCc1ccccc1)C(=O)Oc1cc(Cl)ccc1C(=O)Nc1ccc(Cl)cc1	8 µM (≈ 3.9 µg/mL)	8 µM (≈ 3.9 µg/mL)	8 µM (≈ 3.9 µg/mL)	4 µM (≈ 1.95 µg/mL)	8 µM (≈ 3.9 µg/mL)	16 µM (≈ 7.8 µg/mL)	8 µM (≈ 3.9 µg/mL)	16 µM (≈ 7.8 µg/mL)	0.6337	4 µM (≈ 1.95 µg/mL)	16 µM (≈ 7.8 µg/mL)
NNC(=O)c1ccncc1 [ISONIAZID]	> 250 µM	8 µM (≈ 1.1 µg/mL)	> 250 µM	> 250 µM	0.5 µM (≈ 0.0686 µg/mL)	> 250 µM	4 µM (≈ 0.549 µg/mL)	> 250 µM	–	0.5 µM (≈ 0.0686 µg/mL)	8 µM (≈ 1.1 µg/mL)
O=C(N[C@@H](Cc1ccccc1)C(=O)Oc1ccc(Cl)cc1C(=O)Nc1ccc(Br)cc1)OCc1ccccc1	8 µM (≈ 4.86 µg/mL)	16 µM (≈ 9.73 µg/mL)	8 µM (≈ 4.86 µg/mL)	4 µM (≈ 2.43 µg/mL)	8 µM (≈ 4.86 µg/mL)	16 µM (≈ 9.73 µg/mL)	16 µM (≈ 9.73 µg/mL)	16 µM (≈ 9.73 µg/mL)	1.1258	4 µM (≈ 2.43 µg/mL)	16 µM (≈ 9.73 µg/mL)
O=C(CNC(=O)OCc1ccccc1)Oc1ccc(Cl)cc1C(=O)Nc1cccc(Cl)c1	16 µM (≈ 7.57 µg/mL)	16 µM (≈ 7.57 µg/mL)	16 µM (≈ 7.57 µg/mL)	16 µM (≈ 7.57 µg/mL)	8 µM (≈ 3.79 µg/mL)	32 µM (≈ 15.1 µg/mL)	8 µM (≈ 3.79 µg/mL)	16 µM (≈ 7.57 µg/mL)	0.6119	4 µM (≈ 1.89 µg/mL)	16 µM (≈ 7.57 µg/mL)
O=C(CNC(=O)OCc1ccccc1)Oc1ccc(Cl)cc1C(=O)Nc1ccc(Cl)c(Cl)c1	16 µM (≈ 8.12 µg/mL)	8 µM (≈ 4.06 µg/mL)	8 µM (≈ 4.06 µg/mL)	8 µM (≈ 4.06 µg/mL)	2 µM (≈ 1.02 µg/mL)	32 µM (≈ 16.2 µg/mL)	8 µM (≈ 4.06 µg/mL)	16 µM (≈ 8.12 µg/mL)	0.8639	1 µM (≈ 0.508 µg/mL)	8 µM (≈ 4.06 µg/mL)
CC(C)[C@H](NC(=O)OCc1ccccc1)C(=O)Oc1ccc(Cl)cc1C(=O)Nc1cccc(Cl)c1	16 µM (≈ 8.25 µg/mL)	16 µM (≈ 8.25 µg/mL)	16 µM (≈ 8.25 µg/mL)	8 µM (≈ 4.12 µg/mL)	4 µM (≈ 2.06 µg/mL)	16 µM (≈ 8.25 µg/mL)	8 µM (≈ 4.12 µg/mL)	16 µM (≈ 8.25 µg/mL)	0.8972	4 µM (≈ 2.06 µg/mL)	16 µM (≈ 8.25 µg/mL)
C[C@@H](NC(=O)OCc1ccccc1)C(=O)Oc1ccc(Cl)cc1C(=O)Nc1ccc(Cl)c(Cl)c1	16 µM (≈ 8.35 µg/mL)	8 µM (≈ 4.17 µg/mL)	8 µM (≈ 4.17 µg/mL)	8 µM (≈ 4.17 µg/mL)	4 µM (≈ 2.09 µg/mL)	32 µM (≈ 16.7 µg/mL)	4 µM (≈ 2.09 µg/mL)	16 µM (≈ 8.35 µg/mL)	0.938	2 µM (≈ 1.04 µg/mL)	8 µM (≈ 4.17 µg/mL)
C[C@H](NC(=O)OCc1ccccc1)C(=O)Oc1ccc(Cl)cc1C(=O)Nc1ccc(Cl)c(Cl)c1	8 µM (≈ 4.17 µg/mL)	16 µM (≈ 8.35 µg/mL)	4 µM (≈ 2.09 µg/mL)	4 µM (≈ 2.09 µg/mL)	4 µM (≈ 2.09 µg/mL)	32 µM (≈ 16.7 µg/mL)	8 µM (≈ 4.17 µg/mL)	16 µM (≈ 8.35 µg/mL)	0.9408	2 µM (≈ 1.04 µg/mL)	16 µM (≈ 8.35 µg/mL)
